Test results: ChEMBL document CHEMBL1140527, “Synthesis and antimicrobial activity of some novel nucleoside analogues of adenosine and 1,3-dideazaadenosine” (2007)
Values after ≈ are worked out from the molar mass of the structure shown.

Assays:
Assay type in all cases: functional
Streptococcus = assay: Antibacterial activity against Streptococcus group D after 18 to 24 hrs by disc diffusion method
How it was run: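 Kirby-Bauer disc diffusion: sterile 6 mm filter-paper discs impregnated with compound at 1.5, 1.1, 0.57, 0.28, 0.14 and 0.07 per mL. Discs showing zones were followed by broth dilution: doubling dilutions in 50% DMSO–H2O, inoculum to 0.5 McFarland, 37 °C for 18–24 h. MIC was the lowest dilution preventing visible turbidity. The initial solution (12.5% DMSO) was not scored.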

Cryptococcus neoformans = assay: Antifungal activity against Cryptococcus neoformans by disc diffusion method
How it was run: (§1)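 Fungi were screened first by disc diffusion on corn meal agar, with M-3 broth susceptibility test medium. MIC was then determined by broth dilution.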

Aspergillus fumigatus = assay: Antifungal activity against Aspergillus fumigatus by disc diffusion method; how it was run: as §1
Candida albicans = assay: Antifungal activity against Candida albicans by disc diffusion method; how it was run: as §1
Mucor = assay: Antifungal activity against Mucor sp. by disc diffusion method; how it was run: as §1
Talaromyces marneffei = assay: Antifungal activity against Penicillium marneffei by disc diffusion method; how it was run: as §1

SMILES | MIC (Streptococcus) [µM] | MIC (Cryptococcus neoformans) [µM] | MIC (Aspergillus fumigatus) [µM] | MIC (Candida albicans) [µM] | MIC (Mucor) [µM] | MIC (Talaromyces marneffei) [µM]
CN[C@H](CC(C)C)C(=O)N[C@H]1C(=O)N[C@@H](CC(N)=O)C(=O)N[C@H]2C(=O)N[C@H]3C(=O)N[C@H](C(=O)N[C@H](C(=O)O)c4cc(O)cc(O)c4-c4cc3ccc4O)[C@H](O)c3ccc(c(Cl)c3)Oc3cc2cc(c3O[C@@H]2O[C@H](CO)[C@@H](O)[C@H](O)[C@H]2O[C@H]2C[C@](C)(N)[C@H](O)[C@H](C)O2)Oc2ccc(cc2Cl)[C@H]1O [VANCOMYCIN] | 0.78 (≈ 1.13 µg/mL) |  |  |  |  | 
CCOC(=O)CCSC[C@H]1O[C@@H](n2cnc3c(N)cccc32)[C@H](O)[C@@H]1O | 0.19 (≈ 0.0725 µg/mL) | 0.38 (≈ 0.145 µg/mL) | 0.38 (≈ 0.145 µg/mL) | 0.38 (≈ 0.145 µg/mL) | 0.38 (≈ 0.145 µg/mL) | 0.38 (≈ 0.145 µg/mL)
Clc1ccc(COC(Cn2ccnc2)c2ccc(Cl)cc2Cl)c(Cl)c1 (stereo not given) [MICONAZOLE] |  | 0.77 (≈ 0.32 µg/mL) | 0.77 (≈ 0.32 µg/mL) | 0.77 (≈ 0.32 µg/mL) | 0.77 (≈ 0.32 µg/mL) | 0.77 (≈ 0.32 µg/mL)
C=CCSC[C@H]1O[C@@H](n2c(CC)nc3c([N+](=O)[O-])cccc32)[C@H](O)[C@@H]1O |  | 2 (≈ 0.759 µg/mL) | 2 (≈ 0.759 µg/mL) | 2 (≈ 0.759 µg/mL) | 2 (≈ 0.759 µg/mL) | 2 (≈ 0.759 µg/mL)
Nc1cccc2c1ncn2[C@@H]1O[C@H](CSCCC(=O)O)[C@@H](O)[C@H]1O | 0.38 (≈ 0.134 µg/mL) | 0.75 (≈ 0.265 µg/mL) | 0.75 (≈ 0.265 µg/mL) | 0.75 (≈ 0.265 µg/mL) | 0.75 (≈ 0.265 µg/mL) | 0.75 (≈ 0.265 µg/mL)
Nc1ncnc2c1ncn2[C@@H]1O[C@H](CSCCC(=O)O)[C@@H](O)[C@H]1O | 0.755 (≈ 0.268 µg/mL) | 1.5 (≈ 0.533 µg/mL) | 1.5 (≈ 0.533 µg/mL) | 1.5 (≈ 0.533 µg/mL) | 1.5 (≈ 0.533 µg/mL) | 1.5 (≈ 0.533 µg/mL)
C=CCSC[C@H]1O[C@@H](n2cnc3c([N+](=O)[O-])cccc32)[C@H](O)[C@@H]1O | 1.25 (≈ 0.439 µg/mL) | 0.38 (≈ 0.134 µg/mL) | 0.38 (≈ 0.134 µg/mL) | 0.38 (≈ 0.134 µg/mL) | 0.38 (≈ 0.134 µg/mL) | 0.38 (≈ 0.134 µg/mL)
OC(Cn1cncn1)(Cn1cncn1)c1ccc(F)cc1F [FLUCONAZOLE] |  | 0.52 (≈ 0.159 µg/mL) | 0.52 (≈ 0.159 µg/mL) | 0.52 (≈ 0.159 µg/mL) | 0.52 (≈ 0.159 µg/mL) | 0.52 (≈ 0.159 µg/mL)
